Results from article PMC9734322 (Inflammation Research, 2022).

Legend:
[1] = tested on: extrinsic pathway and common pathways of the coagulation cascade (plasma); experiment: Prothrombin time test; format: biochemical, human; settings: control 15 ± 2 s
[2] = tested on: initiation or propagation pathway of the coagulation cascade (plasma); experiment: Activated partial thromboplastin time; format: biochemical, human; settings: control 41.3 ± 0.7 s
[3] = tested on: calcium-dependent coagulation cascade factors (plasma); experiment: Plasma recalcification time test; format: biochemical, human; settings: control 196.9 ± 9 s
Method in brief: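 Pooled citrated plasma from healthy donors (100 µL) was incubated with saline or test compound for 10 min at 37 °C. CaCl₂ was added (12.5 mM final) and clotting time recorded in a coagulometer. Mean ± SEM.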

P2X7R = settings: ATP concentration required for activation; cited from earlier work
ATP-induced paw edema = ATP-induced paw edema assay; format: in vivo, mice (Swiss Webster); settings: 10 mM ATP subplantar, phlogistic agent
Method in brief: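 Male Swiss Webster mice (~30 g) were given test compound at 100, 500 or 1000 ng/kg i.p. 1 h before ATP (10 mM/paw subplantar, 20 µL), with 0.9% NaCl in the contralateral paw. Diclofenac 10 mg/kg i.p. was the positive control and saline the negative control. Paw volume was read by plethysmometer 60 min after ATP. Three experiments on different days; mean ± SD; one-way ANOVA/Tukey.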

[4] = tested on: platelet-rich plasma (PRP); settings: 1 µM, ADP 15 µM
[5] = tested on: carrageenan-induced peritonitis; experiment: Carrageenan-induced peritonitis, total and differential leukocyte count; format: in vivo, mice; settings: for % Mononuclear cells / % Neutrophils: mean ± SD
Method in brief: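 Mice were pretreated i.p. (100 µL) with test compound or dexamethasone 10 mg/kg, then given carrageenan 10 mg/kg i.p. 1 h later; PBS pH 7.4 served as negative control. Peritoneal fluid was collected 3 h after first administration. Total leukocytes were counted in a Neubauer chamber. Slides were methanol-fixed 5 min and Giemsa-stained 15–20 min; 100 cells were counted per slide. Three experiments on different days; mean ± SD; ANOVA/Tukey.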

[6] = pretreatment, then carrageenan 10 mg/kg 1 h later
[7] = substance alone, 10 mg/kg as printed, differential count of 100 cells

| Molecule | prothrombin time ([1]; 1 µM) [s] | prothrombin time ([1]; 10 µM) [s] | clotting time in the aPTT test ([2]; 1 µM) [s] | clotting time in the aPTT test ([2]; 10 µM) [s] | plasma recalcification clotting time ([3]; 1 µM) [s] | plasma recalcification clotting time ([3]; 10 µM) [s] | % Mononuclear cells [5, 7] | % Neutrophils [5, 7] | other results |
| --- | --- | --- | --- | --- | --- | --- | --- | --- | --- |
| O=C1CN=C(c2cccc(Br)c2)c2oc3ccccc3c2N1 [5-BDBD] | 15.4 ± 0.7 | 15.7 ± 0.5 | 41.9 ± 0.6 | 42.5 ± 0.8 | 204.6 ± 9 | 195 ± 7 | – | – | – |
| Nc1ncnc2c1ncn2[C@@H]1O[C@H](COP(=O)(O)OP(=O)(O)OP(=O)(O)O)[C@@H](O)[C@H]1O [ATP] | – | – | – | – | – | – | – | – | EC50 (P2X7R): ≥ 100 µM; increase in paw edema compared to the saline group (ATP-induced paw edema): 30% |
| COc1cc(S(=O)(=O)O)cc2cc(S(=O)(=O)O)c(NC(=O)c3ccc(C)c(NC(=O)c4cccc(NC(=O)Nc5cccc(C(=O)Nc6cc(C(=O)Nc7cc8c(OC)cc(S(=O)(=O)O)cc8cc7S(=O)(=O)O)ccc6C)c5)c4)c3)cc12 [NF770] | 15.5 ± 1 | 15.7 ± 1 | 40.9 ± 1 | 42.2 ± 1 | 200.4 ± 12 | 198 ± 8 | – | – | – |
| COC(=O)[C@H](c1ccccc1Cl)N1CCc2sccc2C1 [clopidogrel] | – | – | – | – | – | – | – | – | ADP-induced platelet aggregation [4]: inhibited ADP-induced platelet aggregation |
| C[C@@H]1C[C@H]2[C@@H]3CCC4=CC(=O)C=C[C@]4(C)[C@@]3(F)[C@@H](O)C[C@]2(C)[C@@]1(O)C(=O)CO [dexamethasone] | – | – | – | – | – | – | 90 ± 6ª % | 9 ± 7ª % | carrageenan-induced increase in white blood cells ([5]; dexamethasone 10 mg/kg i.p. pretreatment): reversed; % Mononuclear cells [5, 6]: 72 ± 9ª %; % Neutrophils [5, 6]: 27 ± 9ª^,g % |
| carrageenan | – | – | – | – | – | – | 28 ± 8% | 67 ± 10% | – |
